Results reported in ChEMBL document CHEMBL3608241, “Molecular docking design and one-pot expeditious synthesis of novel 2,5-diarylpyrazolo[1,5-a]pyrimidin-7-amines as anti-inflammatory agents” (2015).

Experiments:
Type in all cases: functional
Rattus norvegicus [1] = experiment: Antiinflammatory activity in Wistar albino rat assessed as inhibition of carrageenan-induced paw edema at 50 mg/kg, po administered 30 mins prior to carrageenan challenge measured after 1 hr by plethysmometric analysis relative to control
In short: (§1)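 Male Wistar albino rats, 200-250 g, housed under standard light and temperature, fasted from 12 h before and through the experiment; groups of five. Oral dosing 30 min before 0.1 ml of 1% carrageenan in 0.9% saline was injected into the left hind paw plantar region. Controls received Tween 80 only. Paw volume was read by plethysmometer at 0 h and at 1-4 h. Inhibition (%) = (Vc − Vt)/Vc × 100; mean ± SEM.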

Rattus norvegicus [2] = experiment: Antiinflammatory activity in Wistar albino rat assessed as inhibition of carrageenan-induced paw edema at 50 mg/kg, po administered 30 mins prior to carrageenan challenge measured after 4 hrs by plethysmometric analysis relative to control; in short: as §1
Rattus norvegicus [3] = experiment: Antiinflammatory activity in Wistar albino rat assessed as inhibition of carrageenan-induced paw edema at 50 mg/kg, po administered 30 mins prior to carrageenan challenge measured after 3 hrs by plethysmometric analysis relative to control; in short: as §1
Rattus norvegicus [4] = experiment: Antiinflammatory activity in Wistar albino rat assessed as inhibition of carrageenan-induced paw edema at 50 mg/kg, po administered 30 mins prior to carrageenan challenge measured after 2 hrs by plethysmometric analysis relative to control; in short: as §1
Rattus norvegicus [5] = experiment: Antiinflammatory activity in Wistar albino rat assessed as inhibition of carrageenan-induced paw edema at 10 mg/kg, po administered 30 mins prior to carrageenan challenge measured after 3 hrs by plethysmometric analysis relative to control; in short: as §1
Rattus norvegicus [6] = experiment: Antiinflammatory activity in Wistar albino rat assessed as inhibition of carrageenan-induced paw edema at 10 mg/kg, po administered 30 mins prior to carrageenan challenge measured after 2 hrs by plethysmometric analysis relative to control
In short: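 Male Wistar albino rats, 200-250 g, fasted 12 hr before and during the test; groups of five. Oral dosing 30 min before sub-plantar injection of 0.1 ml carrageenan (1% in 0.9% saline) into left hind paw; controls got tween 80. Paw volume read by plethysmometer at 0 hr and 1-4 hr; % inhibition = (Vc−Vt)/Vc×100 against control; mean ± SEM.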

Rattus norvegicus [7] = experiment: Antiinflammatory activity in Wistar albino rat assessed as inhibition of carrageenan-induced paw edema at 10 mg/kg, po administered 30 mins prior to carrageenan challenge measured after 4 hrs by plethysmometric analysis relative to control; in short: as §1
Rattus norvegicus [8] = experiment: Antiinflammatory activity in Wistar albino rat assessed as inhibition of carrageenan-induced paw edema at 10 mg/kg, po administered 30 mins prior to carrageenan challenge measured after 1 hr by plethysmometric analysis relative to control; in short: as §1

Structure (SMILES)	inhibition in vivo at 50 mg/kg (Rattus norvegicus [1]) [%]	inhibition in vivo at 50 mg/kg (Rattus norvegicus [2]) [%]	inhibition in vivo at 50 mg/kg (Rattus norvegicus [3]) [%]	inhibition in vivo at 50 mg/kg (Rattus norvegicus [4]) [%]	inhibition in vivo at 10 mg/kg (Rattus norvegicus [5]) [%]	inhibition in vivo at 10 mg/kg (Rattus norvegicus [6]) [%]	inhibition in vivo at 10 mg/kg (Rattus norvegicus [7]) [%]	inhibition in vivo at 10 mg/kg (Rattus norvegicus [8]) [%]
Cc1ccc(-c2cc3nc(-c4ccc(Br)cc4)cc(N)n3n2)cc1	71.2	66.7	56.1	56.2				
Cc1ccc(-c2cc(N)n3nc(-c4ccc(Cl)cc4)cc3n2)cc1	57.7	81	69.5	75				
Nc1cc(-c2ccc(Br)cc2)nc2cc(-c3ccccc3)nn12	65.4	66.7	56.1	63.8				
Cc1ccc(-c2cc3nc(-c4ccc(Cl)cc4)cc(N)n3n2)cc1	59.6	67.8	64.6	67.5				
Nc1cc(-c2ccc(Br)cc2)nc2cc(-c3ccc(Cl)cc3)nn12	59.6	76.2	70.7	60				
COc1ccc2c(c1)c(CC(=O)O)c(C)n2C(=O)c1ccc(Cl)cc1 [INDOMETHACIN]					82.9	80	84.5	73.1
Cc1ccc(-c2cc3nc(-c4ccc(F)cc4)cc(N)n3n2)cc1	28.8	64.3	26.8	65				
Nc1cc(-c2ccc(Cl)cc2)nc2cc(-c3ccc(Br)cc3)nn12	13.5	65.5	56.1	72.5				
Cc1ccc(-c2cc(N)n3nc(-c4ccc(Br)cc4)cc3n2)cc1	67.3	64.3	73.2	76.2				
Cc1ccc(-c2cc(N)n3nc(-c4ccccc4)cc3n2)cc1	28.8	54.8	31.7	37.5				
Nc1cc(-c2ccc(Cl)cc2)nc2cc(-c3ccccc3)nn12	21.1	51.2	28	13.8				
Cc1ccc(-c2cc3nc(-c4ccccc4)cc(N)n3n2)cc1	26.9	34.5	34.1	17.5				
